Measured values taken from the array DNA melting data of Ke et al. (doi:10.1101/2024.01.08.574731).

Legend:
[1] = melting temperature; fluorescence melt of hairpins on a sequencing array, two-state fit, raised by 9.35 °C to match UV melts; details: sodium 0.088 M
In short: (§1)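 Library hairpins on a sequenced MiSeq flow cell carried annealed Cy3 and quencher oligos, and their Cy3 fluorescence was imaged in 50 mM Na-HEPES pH 8.0 with 25 mM NaCl, in 2.5 °C steps up to 60 °C. Signals were normalised to Cy3 before quenching and to control constructs. Melting temperature and folding enthalpy were obtained from bootstrapped two-state fits, combined by inverse-variance weighting across four replicates, and the fitted temperatures were then raised by 9.35 °C to match UV melts.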

[2] = folding enthalpy; higher = less favourable; fluorescence melt of hairpins on a sequencing array, two-state fit; details: sodium 0.088 M
In short: as §1

Row | Sequence | Tm [1] | folding enthalpy [2]
1 | GTAAGCGAAAGCTGCTAC ((((((....)))..))) | 41 °C | -12.7 kcal/mol
2 | GTAAGCGAAAGCTGGTAC ((((((....)))..))) | 32.3 °C | -11 kcal/mol
3 | GTAAGCGAAAGCTTCTAC ((((((....)))..))) | 33.6 °C | -11.2 kcal/mol
4 | GTAAGGGGAAACCCTCAC ((.((((....)))).)) | 30.2 °C | -13.7 kcal/mol
5 | GTAAGTCGAAAGACGTAC (((.(((....))).))) | 47.1 °C | -15.2 kcal/mol
6 | GTAAGTGAAAACTTAC ((((((....)))))) | 48.7 °C | -27.4 kcal/mol
7 | GTAAGTGGAAACACTCAC ((.((((....)))).)) | 32.7 °C | -15.4 kcal/mol
8 | GTAAGTGGAAACACTTGC (.(((((....))))).) | 45 °C | -26.7 kcal/mol
9 | GTAAGTGGAAACATTTAC ((((.((....)).)))) | 32.3 °C | -25.6 kcal/mol
10 | GTAATACGAAAGTACTAC (((.(((....))).))) | 31.1 °C | -16.9 kcal/mol
11 | GTAATAGCGAAAGCTTAC (((..(((....)))))) | 30.2 °C | -12.6 kcal/mol
12 | GTAATCCGAAAGGACTAC (((.(((....))).))) | 37.9 °C | -25.6 kcal/mol
13 | GTAATCGAAAGATGCTAC ((((((....)))..))) | 30.2 °C | -17.3 kcal/mol
14 | GTAATGCCGAAAGGCTAC (((..(((....)))))) | 26.8 °C | -9.18 kcal/mol
15 | GTAATGCGAAAGCAGTAC (((.(((....))).))) | 53.4 °C | -30.6 kcal/mol
16 | GTAATGCGAAAGCATAC (((.(((....)))))) | 46 °C | -13.3 kcal/mol
17 | GTAATGGCGAAAGCCTAC (((..(((....)))))) | 31.3 °C | -7.82 kcal/mol
18 | GTAATTGAAAAATTAC ((((((....)))))) | 40.3 °C | -26.2 kcal/mol
19 | GTACAAGAAATTGTAC ((((((....)))))) | 45 °C | -32.5 kcal/mol
20 | GTACAAGGAAACCTGTAC (((((.(....).))))) | 38.2 °C | -26.1 kcal/mol
21 | GTACACGAAAGTGAATAC ((((((....)))..))) | 28.6 °C | -10.6 kcal/mol
22 | GTACACGAAAGTGACTAC ((((((....)))..))) | 37.2 °C | -15.4 kcal/mol
23 | GTACACGAAAGTGCTTAC ((((((....)))..))) | 33.3 °C | -11.9 kcal/mol

Row | Sequence | Tm [1] | folding enthalpy [2]
24 | GTACACGAAAGTGTAC ((((((....)))))) | 68.3 °C | -30.2 kcal/mol
25 | GTACACGGAAACGTGTAC (((((((....))))))) | 63.4 °C | -37.7 kcal/mol
26 | GTACACGGAAACGTGTGC (.(((((....))))).) | 56.2 °C | -27.1 kcal/mol
27 | GTACACTCGAAAGAGTAC (((..(((....)))))) | 29.4 °C | -13.8 kcal/mol
28 | GTACAGGGAAACCTGCAC ((.((((....)))).)) | 39.7 °C | -22.4 kcal/mol
29 | GTACAGGGAAACTTGTAC (((((.(....).))))) | 39.8 °C | -30.4 kcal/mol
30 | GTACAGGGAAACTTGTGC (.(((.(....).))).) | 27.9 °C | -16 kcal/mol
31 | GTACATCGAAAGATTAC (((.(((....)))))) | 32.1 °C | -20.3 kcal/mol
32 | GTACCACGAAAGTGTAC (((.(((....)))))) | 42.3 °C | -22 kcal/mol
33 | GTACCAGGAAACTGATAC (((.(((....))).))) | 31.4 °C | -26.6 kcal/mol
34 | GTACCAGGAAACTGGTGC (.(((((....))))).) | 51.4 °C | -43 kcal/mol
35 | GTACCCCGAAAGGGATAC (((.(((....))).))) | 46.1 °C | -19.6 kcal/mol
36 | GTACCCCGAAAGGGTAC (((.(((....)))))) | 58.3 °C | -28.3 kcal/mol
37 | GTACCCGAAAGGGAATAC ((((((....)))..))) | 29.7 °C | -12.4 kcal/mol
38 | GTACCCGAAAGGGCGTAC ((((((....)))..))) | 34.2 °C | -14.3 kcal/mol
39 | GTACCCGAAAGGGTTAC ((((((....))).))) | 46.4 °C | -13.4 kcal/mol
40 | GTACCGGGAAACCGATAC (((.(((....))).))) | 40 °C | -27.7 kcal/mol
41 | GTACCGGGAAACTGGTAC (((((.(....).))))) | 51.4 °C | -33.2 kcal/mol
42 | GTACGAGGAAACTTGTAC ((((.((....)).)))) | 44 °C | -37.1 kcal/mol
43 | GTACGCCGAAAGGCTAC (((.(((....)))))) | 47.6 °C | -15.1 kcal/mol
44 | GTACGCGAAAGCGATAC ((((((....))).))) | 48.2 °C | -13.9 kcal/mol
45 | GTACGCGAAAGCGATTAC ((((((....)))..))) | 29.7 °C | -11.2 kcal/mol
46 | GTACGCGAAAGCGTCTAC ((((((....)))..))) | 39.9 °C | -7.82 kcal/mol

Row | Sequence | Tm [1] | folding enthalpy [2]
47 | GTACGCGAAAGCGTGTAC ((((((....)))..))) | 38 °C | -9.86 kcal/mol
48 | GTACGGAAACGTAC (((((....))))) | 53.7 °C | -32.4 kcal/mol
49 | GTACGGGGAAACCCGCAC ((.((((....)))).)) | 54.3 °C | -18.6 kcal/mol
50 | GTACGGGGAAACCTGTGC (.((.((....)).)).) | 37.3 °C | -25.8 kcal/mol
51 | GTACGTCGAAAGACATAC (((.(((....))).))) | 38.4 °C | -20.1 kcal/mol
52 | GTACGTGGAAACGTGTAC ((((..(....)..)))) | 37.4 °C | -12.3 kcal/mol
53 | GTACTACGAAAGTAATAC (((.(((....))).))) | 29.8 °C | -15.2 kcal/mol
54 | GTACTAGAAATAGTAC ((((((....)))))) | 42.4 °C | -27.2 kcal/mol
55 | GTACTCGAAAGAGCTAC ((((((....))).))) | 35 °C | -16.4 kcal/mol
56 | GTACTCGCGAAAGCGTAC (((..(((....)))))) | 30.4 °C | -11.1 kcal/mol
57 | GTACTGAAAAGTAC (((((....))))) | 46.8 °C | -20.8 kcal/mol
58 | GTACTGGGAAACTAGTGC (.(((.(....).))).) | 31.2 °C | -19.4 kcal/mol
59 | GTACTTGGAAACAAGCAC ((.((((....)))).)) | 37.8 °C | -25.8 kcal/mol
60 | GTAGAAGCGAAAGCTTAC (((..(((....)))))) | 30.1 °C | -11.6 kcal/mol
61 | GTAGACCCGAAAGGGTAC (((..(((....)))))) | 32.3 °C | -9.26 kcal/mol
62 | GTAGACCGAAAGGTGTAC (((.(((....))).))) | 50.8 °C | -36.3 kcal/mol
63 | GTAGACCGAAAGGTTAC (((.(((....)))))) | 38.5 °C | -16.7 kcal/mol
64 | GTAGACGAAAGTCCGTAC ((((((....)))..))) | 21 °C | -8.44 kcal/mol
65 | GTAGACGAAAGTCGATAC ((((((....)))..))) | 34.7 °C | -11.2 kcal/mol
66 | GTAGACGAAAGTCTGTAC ((((((....)))..))) | 36.8 °C | -11.6 kcal/mol
67 | GTAGACGGAAACGTCCAC ((.((((....)))).)) | 37.9 °C | -13.4 kcal/mol
68 | GTAGAGCGAAAGCTATAC (((.(((....))).))) | 51.6 °C | -23.4 kcal/mol
69 | GTAGAGCGAAAGCTTAC (((.(((....)))))) | 38.5 °C | -12.8 kcal/mol

Row | Sequence | Tm [1] | folding enthalpy [2]
70 | GTAGAGGGAAACCCCTAC ((((.((....)).)))) | 39.2 °C | -20.4 kcal/mol
71 | GTAGAGGGAAACCTCTGC (.(((((....))))).) | 45.9 °C | -23.1 kcal/mol
72 | GTAGATACGAAAGTATAC (((..(((....)))))) | 25.4 °C | -11.6 kcal/mol
73 | GTAGATCCGAAAGGATAC (((..(((....)))))) | 30.4 °C | -11.1 kcal/mol
74 | GTAGATCGAAAGATTTAC (((.(((....))).))) | 39.5 °C | -30.4 kcal/mol
75 | GTAGCACGAAAGTGTTAC (((.(((....))).))) | 51.5 °C | -29.2 kcal/mol
76 | GTAGCAGAAATGCTAC ((((((....)))))) | 55.9 °C | -35.4 kcal/mol
77 | GTAGCAGGAAACTGCTGC (.(((((....))))).) | 55.5 °C | -26.2 kcal/mol
78 | GTAGCCACGAAAGTGTAC (((..(((....)))))) | 22.3 °C | -9.72 kcal/mol
79 | GTAGCCGAAAGGCAGTAC ((((((....)))..))) | 30.4 °C | -9.03 kcal/mol
80 | GTAGCCGAAAGGCTATAC ((((((....)))..))) | 47.1 °C | -10.2 kcal/mol
81 | GTAGCCGAAAGGCTGTAC ((((((....)))..))) | 31.2 °C | -9.24 kcal/mol
82 | GTAGCCGAAAGGCTTTAC ((((((....)))..))) | 27.3 °C | -7 kcal/mol
83 | GTAGCCGGAAACGACTAC ((((.((....)).)))) | 46.6 °C | -34.4 kcal/mol
84 | GTAGCGCGAAAGCGTTAC (((.(((....))).))) | 58.3 °C | -23.1 kcal/mol
85 | GTAGCGGCGAAAGCCTAC (((..(((....)))))) | 29.9 °C | -10.4 kcal/mol
86 | GTAGCTCCGAAAGGATAC (((..(((....)))))) | 25.4 °C | -14.6 kcal/mol
87 | GTAGCTCGAAAGAGGTAC (((.(((....))).))) | 56.7 °C | -38 kcal/mol
88 | GTAGCTCGAAAGAGTTAC (((.(((....))).))) | 50.6 °C | -33.6 kcal/mol
89 | GTAGCTGGAAACAGCTAC (((((((....))))))) | 66 °C | -39 kcal/mol
90 | GTAGGACGAAAGTCTAC (((.(((....)))))) | 43 °C | -17.2 kcal/mol
91 | GTAGGAGGAAACTCCTAC (((((((....))))))) | 57.5 °C | -38 kcal/mol
